ChEMBL document CHEMBL1133536, “Cation substitution in cationic phosphonolipids: a new concept to improve transfection activity and decrease cellular toxicity” (J Med Chem, 2000)
“And” between values parts separate entries of the source, which are not always exact repeats. Identical values can stand only once.

Legend:
[1] = In vivo toxic effect of alanine aminotransferase (ALAT) was determined 24 hr after mice were injected with 50 microg of pTG11033 plasmid complexed with compound into serum with DOPE; assay type: ADME, organism-based; conditions: mouse
Summary of the method: (§1)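 Female Swiss mice, 6 weeks old, given one 200 µL tail-vein injection of cationic phosphonolipid/pTG11033 lipoplexes (lipid:DNA charge ratio 4, 50 µg DNA per animal). Lipoplexes were held 30 min at room temperature beforehand. Serum was taken from coagulated blood 24 h later and transaminases measured on an automated analyser. Results are mean (SEM) of 6 animals. TI = transfected/control mouse transaminase level.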

[2] = biological target: T1, Aspartate aminotransferase, mitochondrial (Mus musculus) (UniProt P05202); assay: In vivo toxic effect as serum aspartate aminotransferase (ASAT) 24 hr after cholesterol complexed 50 ug pTG11033 plasmid injection into mice; assay type: functional, organism-based; summary of the method: as §1
T1 sequence (whole entry): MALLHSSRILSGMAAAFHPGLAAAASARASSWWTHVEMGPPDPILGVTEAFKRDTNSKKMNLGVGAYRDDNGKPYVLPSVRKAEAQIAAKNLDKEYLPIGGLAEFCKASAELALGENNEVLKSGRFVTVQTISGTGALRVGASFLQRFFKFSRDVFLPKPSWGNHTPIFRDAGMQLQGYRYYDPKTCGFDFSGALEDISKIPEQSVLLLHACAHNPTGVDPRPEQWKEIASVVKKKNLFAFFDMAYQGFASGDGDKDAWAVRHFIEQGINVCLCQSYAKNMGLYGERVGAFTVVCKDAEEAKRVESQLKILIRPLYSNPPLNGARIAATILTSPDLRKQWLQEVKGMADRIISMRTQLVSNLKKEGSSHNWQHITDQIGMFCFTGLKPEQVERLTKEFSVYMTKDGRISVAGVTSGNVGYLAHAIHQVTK

[3] = In vivo toxic effect of alanine aminotransferase (ALAT) was determined 24 hr after mice were injected with 50 microg of pTG11033 plasmid complexed with compound into serum without co-lipid; assay type: ADME, organism-based; conditions: mouse; summary of the method: as §1
[4] = biological target: T1, Aspartate aminotransferase, mitochondrial (Mus musculus); assay: Toxicity index as ratio of serum ASAT levels in transfected and control mice; assay type: functional; summary of the method: as §1
[5] = biological target: T1, Aspartate aminotransferase, mitochondrial (Mus musculus); assay: In vivo toxic effect as serum aspartate aminotransferase (ASAT) 24 hr after DOPE complexed 50 ug pTG11033 plasmid injection into mice; assay type: functional, organism-based; summary of the method: as §1
[6] = biological target: T1, Aspartate aminotransferase, mitochondrial (Mus musculus); assay: In vivo toxic effect as serum aspartate aminotransferase (ASAT) 24 hr after 50 ug pTG11033 plasmid injection without co-lipid into mice; assay type: functional, organism-based; summary of the method: as §1
[7] = (§2) In vivo toxic effect of alanine aminotransferase (ALAT) was determined 24 hr after mice were injected with 50 microg of pTG11033 plasmid complexed with compound into serum with cholesterol; assay type: ADME, organism-based; set-up: unit not given beside the values; conditions: mouse; summary of the method: as §1
[8] = as §2; assay type: ADME, organism-based; conditions: mouse; summary of the method: as §1

| Structure (SMILES) | Toxicity [1] | Toxicity [2] | Toxicity [3] | TI [4] | Toxicity [5] | Toxicity [6] | Toxicity [7] | Toxicity [8] |
| --- | --- | --- | --- | --- | --- | --- | --- | --- |
| CCCCCCCCCCCCCCOP(=O)(CC[P+](C)(C)C)OCCCCCCCCCCCCCC.[I-] | 39 | 174 | 55 | 1.69 (2×) and 2.39 and 2.45 | 145 | 120 | 34 | – |
| CCCCCCCC/C=C/CCCCCCCCOP(=O)(CC[P+](C)(C)C)OCCCCCCCC/C=C/CCCCCCCC.[I-] | 65 | 685 | 35 | – | 646 | 250 | – | 184 |
| CCCCCCCC/C=C\CCCCCCCC(=O)OCC(C[N+](C)(C)C)OC(=O)CCCCCCC/C=C\CCCCCCCC.[Cl-] (stereo not given) | 74 | 255 | 70 | – | 275 | 657 | 37 | – |
| CCCCCCCC/C=C/CCCCCCCCOP(=O)(C[N+](C)(C)C)OCCCCCCCC/C=C/CCCCCCCC.[I-] | 30 | 225 | 250 | – | 125 | 900 | 70 | – |
| CCCCCCCCCCCCCCOP(=O)(CC[As+](C)(C)C)OCCCCCCCCCCCCCC.[I-] | 34 | 190 | 26 | 1.47 [middle of 4 runs] | 155 | 79 | – | 41 |
| CCCCCCCCCCCCCCOP(=O)(C[N+](C)(C)C)OCCCCCCCCCCCCCC.[I-] | 31 | 75 | 25 | 1.12 [middle of 4 runs] | 130 | 80 | 24 | – |
| CCCCCCCC/C=C/CCCCCCCCOP(=O)(CC[As+](C)(C)C)OCCCCCCCC/C=C/CCCCCCCC.[I-] | 36 | 600 | 35 | – | 303 | 225 | 172 | – |
